Data on 6 compounds can be found in ChEMBL document CHEMBL4138201, “Synthesis and biological evaluation of sulfur-containing shikonin oxime derivatives as potential antineoplastic agents” (Eur J Med Chem, 2018).

For test [1], the system named is HCT-15. In words: Cytotoxicity against human HCT15 cells after 48 hrs by MTT assay. Type of test: functional, cell-based. The note with it: HCT-15, 48 h. The procedure, abridged: (§1)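 MTT colorimetric assay. Shikonin and 5-fluorouracil served as reference agents. IC₅₀ obtained by linear regression of each compound's concentration–response curve.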
(In general: Formazan colour is commonly taken as a measure of viable cells.)

The test system of test [2] is MGC-803. In words: Cytotoxicity against human MGC803 cells after 48 hrs by MTT assay. Conditions: MGC-803, 48 h. Format: functional, cell-based. A digest of the protocol: as §1
Test [3] concerns Bel-7402. Briefly: Cytotoxicity against human Bel7402 cells after 48 hrs by MTT assay. Format: functional, cell-based. Conditions: Bel-7402, 48 h. The procedure, abridged:
as §1

The test system of test [4] is MCF7. Briefly: Cytotoxicity against human MCF7 cells after 48 hrs by MTT assay. Format: functional, cell-based. The note with it: MCF7, 48 h. The procedure, abridged:
as §1

Test [5] can be described thus: Cytotoxicity against human HSF cells after 48 hrs by MTT assay. Type of test: cell-based. The procedure, abridged: as §1

A value given as a limit tells only on which side of the number the result lay.

With `CCCCCC(=O)SC(CC=C(C)C)c1cc(OC)c2c(c1OC)/C(=N/O)C=C/C2=N\O` (stereo not given), the IC50 (usually the concentration that inhibits the measured activity by half) in test [1] was 7210 nM; in test [2] it was 16900 nM; in test [3], 22400 nM; in test [4] it was 45700 nM; in test [5] it was over 50000 nM.
Regarding `COc1cc(C(CC=C(C)C)SC(C)=O)c(OC)c2c1/C(=N/O)C=C/C2=N\O` (stereo not given), the IC50 in test [1] was 1220 nM; in test [2], 2490 nM; in test [3] it was 3650 nM; in test [4] it was 23500 nM; in test [5], over 50000 nM.
For `COc1cc([C@@H](CC=C(C)C)SCCC(C)C)c(OC)c2c1/C(=N/O)C=C/C2=N\O`, in that order: 1940 nM, 5870 nM, 8950 nM, 39400 nM and over 50000 nM.
For `CC(C)=CC[C@@H](O)C1=CC(=O)c2c(O)ccc(O)c2C1=O` [SHIKONIN], in that order: 860 nM, 1510 nM, 1240 nM, 2400 nM and 1250 nM.
On to `COc1ccccc1C(=O)SC(CC=C(C)C)c1cc(OC)c2c(c1OC)/C(=N/O)C=C/C2=N\O` (stereo not given), for which the IC50 in test [1] is 890 nM; in test [2], 1370 nM; in test [3] it was 1060 nM; in test [4], 19800 nM; in test [5] it was over 50000 nM.
Regarding `COc1cc(C(CC=C(C)C)SC(=O)c2ccccc2)c(OC)c2c1/C(=N/O)C=C/C2=N\O` (stereo not given), the concentration for half-maximal inhibition (IC50) in test [1] is 630 nM; in test [2] it was 1280 nM; in test [3], 1200 nM; in test [4], 17400 nM; in test [5] it was over 50000 nM.
